PLCb3 inh: inhibitors of human phospholipase C beta3. Q01970. inhibition, % at 12.2 µM. AID 720704. Purified PLC-beta3, fluorogenic substrate, fluorescence. 0.18% of 370,000 active; in the data active = inhibition above about 11%;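 also: 0% = median of compound wells on plate and 100% = full blocker control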
HGIII-sPLA2 inh: Inhibits HGIII-sPLA2 liposome hydrolysis, primary screen; Q9NZ20; QFRET BODIPY PC-A2 liposome hydrolysis, fluorescence; inhibition, % at 12.2 µM; 0.56% of 370,000 active; AID 743126;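 active = inhibition above mean plus 3 SD of compounds lying within the high and low control bounds, cut at about 19% in these data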;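 also: 0% = median of test compound wells and 100% = no enzyme DMSO wells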
ARFGAP1 inh: inhibits rat ARF GTPase activating protein 1; Q62848; Arfgap1-stimulated ARF1 GTP hydrolysis, GDP FP detection; inhibition, % at 16.5 µM; 0.26% of 360,000 active; AID 651572;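 active = inhibition above a per-plate limit, mean inhibition of low control wells plus 3 SD, cut at about 25% in these data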;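 also: 0% = DMSO wells with enzyme and 100% = wells lacking Arfgap1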
Target sequence (Q62848 1-136 limits assumed): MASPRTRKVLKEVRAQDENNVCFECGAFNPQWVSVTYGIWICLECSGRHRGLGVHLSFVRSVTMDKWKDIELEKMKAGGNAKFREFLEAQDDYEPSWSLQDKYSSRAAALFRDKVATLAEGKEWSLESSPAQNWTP
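Material – truncated rat Arfgap1 GAP domain · Buffer or medium – HEPES-based buffer, pH 7.5 · Reagent – human ARF1(Δ1-17)-GTP substrate · Dosing – 16.5 µM single point, 1.26% DMSO · Schedule – GTP hydrolysis reaction 2 h at 25 °C · Technique – GDP detection by fluorescence polarization · Benchmarks – No-Arfgap1 wells (100%) versus DMSO full-reaction wells (0%) · Repeats – single replicate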
PLCg1 inh: PLC-gamma1 (human) inhibition, primary screen. P19174. purified PLC-gamma1, fluorogenic substrate, fluorescence. inhibition, % at 12.2 µM. 0.84% of 370,000 active; in the data active = inhibition above about 9.5%
ASAP1 GAP inh: ASAP1 ArfGAP inhibition. ASAP1-stimulated ARF1 GTP hydrolysis, GDP FP detection. inhibition, % at 16.5 µM. 0.19% of 360,000 active; in the data active = inhibition above about 25%;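 also: 0% = vehicle with enzyme and substrate and 100% = no enzyme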
hGIII sPLA2 conf: human GIII-sPLA2 inhibition, confirmation; shares compounds with HGIII-sPLA2 inh; recombinant hGIII-sPLA2, BODIPY PC-A2 QFRET fluorescence; inhibition, % at 12.2 µM; 34% of 2,000 active; AID 743280;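 active = mean inhibition across triplicates above the hit cutoff set in the earlier primary screen, cut at about 19% in these data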;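 also: 0% = enzyme with DMSO and 100% = DMSO wells lacking enzyme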
BODIPY interf: optically interferes with 535nm fluorescence in sPLA2 counter-screen. shares compounds with HGIII-sPLA2 inh. BODIPY FL product fluorescence interference, QFRET. inhibition, % at 12.2 µM. 8.5% of 2,000 active. AID 743282;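 active = average inhibition above the solvent-only control mean plus 3 SD, cut at about 6% in these data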;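 also: 0% = DMSO with substrate plus product and 100% = DMSO with substrate alone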
BODIPY interf DR: interferes with 535nm fluorescence in dose response counter-screen | IC50, µM | 240 tested, under 10 active | BODIPY FL product fluorescence interference, cell-free | shares compounds with HGIII-sPLA2 inh;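 active = IC50 at or below 10 µM; inactive = IC50 above 10 µM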
* = called active by the depositor; nt = no result shown; ! = a repeat was not active. In the library only some 1.9% were active in any assay of this set; here they are far more common.

SMILES	PLCb3 inh	HGIII-sPLA2 inh	ARFGAP1 inh	PLCg1 inh	ASAP1 GAP inh	hGIII sPLA2 conf	BODIPY interf	others
Cc1ccc2nc(-c3ccccn3)c(Nc3ccccc3C)n2c1	-10.9	26.5*	13.8	-2.4	7.6	23.6*	-17.7
CCCCCC/C(=N/O)c1ccccn1	2.7	21.7*	17.6	3.8	3.7	12.0	-6.3
O=C(Cc1noc2ccccc12)NNC(=S)Nc1ccc(Cl)cc1	-3.9	28.8*	-10.4	8.1	11.8	25.6*	0.5
C[C@H](O)[C@@H]1CN2CCc3ccc(-c4ccc5c(c4)OCO5)cc3[C@@H]2C[C@@H]1N(C)C(=O)c1cccc(Cl)c1	-14.9	-7.3	-6.7	-11.6	3.8	nt	nt
CCC(C)c1ccccc1OCCOCCN1CCCC1 (stereo not given)	2.6	19.6*	-1.1	4.0	-5.2	-1.2	-20.4
O=C(NNc1nc(-c2ccccc2)cs1)c1ccco1	-3.6	26.7*	0.4	-4.4	-2.7	29.2*	4.4	BODIPY interf DR=>122
Cc1cc(C(=O)c2ccc(Cl)cc2)c(NC(=O)CCl)s1	0.0	19.5*	-6.2	1.9	-1.1	3.1	-6.9
CC(=O)Nc1ccc(S(=O)(=O)NC2=C(N3CCN(Cc4ccccc4)CC3)C(=O)c3ccccc3C2=O)cc1	-1.0	21.1*!	0.9	4.0	-4.1	25.1*	-6.4
CC1=NN(c2ccc(S(=O)(=O)O)cc2C)C(=O)C1	-2.5	-1.9	-2.8	0.4	-2.3	nt	nt
CN1CCC(=NNC(=O)C(=O)NC(C)(C)C)CC1	-1.5	22.5*	7.4	-0.2	-3.1	1.9	-8.9
CCOc1ccc(CN(C)CC(=O)NCc2ccccc2)cc1	-7.9	-0.2	-7.2	-0.2	4.4	nt	nt
O=C(NC(=S)NNC(=O)c1cc2ccccc2cc1O)c1ccco1	-36.7	21.0*	-0.4	-34.6	1.3	27.9*	1.8	BODIPY interf DR=>122
O=C(c1cccc(Oc2ccccc2)c1)N1CCC(Oc2cccnc2)CC1	-0.7	-11.2	nt	0.3	nt	nt	nt
O=C(NNC(=S)NC(=O)c1ccco1)c1ccc(NC(=O)c2ccccc2)cc1	-2.6	16.4	-8.6	3.1	15.7	nt	nt
COc1cc(NC(=O)C2CCCN(S(=O)(=O)c3cccc4cccnc34)C2)cc(OC)c1 (stereo not given)	-1.1	-12.7	nt	-0.5	nt	nt	nt
CC(C)Nc1nc(NC(N)=S)nc(NC(C)C)n1	2.8	21.6*	9.9	2.7	4.8	20.2*	-5.2
C=CCOC(=O)N[C@H](c1ccc(-c2ccccc2)cc1)[C@H](C)/C=C/CC(=O)OC	3.1	-14.3	nt	1.3	nt	nt	nt
COc1cc(/C=N/N=C(\N)c2nonc2N)ccc1O	1.4	24.9*	5.2	3.4	-10.1	0.6	-7.0
Cn1ccc2c(N3CCCCCCC3)cc3c(c21)C1CCC3O1 (stereo not given)	-48.1	19.5*	-9.1	-30.2	4.1	31.9*	-7.2	BODIPY interf DR=>122
Clc1ccccc1CN1CCSCC1	3.3	3.1	-5.0	5.1	-7.9	nt	nt
COCCNC(=S)N/N=C(\C)c1ccccc1O	-12.6	42.8*	10.7	-2.0	-2.1	22.5*	2.1
CCCCNC(=O)C1CCCN1C(=O)Nc1ccc(Cl)cc1 (stereo not given)	4.7	-2.7	nt	3.1	nt	nt	nt
Cc1ccn(CC(=O)N2CCCC(C(=O)c3cccc4ccccc34)C2)n1 (stereo not given)	-8.1	-2.1	-2.9	-3.3	8.3	nt	nt
O=C1CCC2(CCC(c3ccccc3)CC2)N1CCO (stereo not given)	7.2	-1.8	nt	4.2	nt	nt	nt
O=C1S/C(=C\C=C\c2ccco2)C(=O)N1c1ccccc1	-48.6	27.6*	5.1	-25.4	5.0	2.3	-1.8
COc1ccccc1/C=N/NC(=O)C(=O)Nc1ccccc1OC(F)(F)C(F)F	-17.0	10.7	-13.9	-10.4	-3.4	nt	nt
CC(C)OC(=O)c1ccc(NC(=O)C2C3CC4OC(=O)C2C4C3)cc1 (stereo not given)	0.8	3.3	4.2	-3.7	12.5	nt	nt
COc1cccc(CN(c2ccc3c(c2)CCC3)S(=O)(=O)c2ccc(-n3cnnn3)c(OC)c2)c1	2.8	-12.9	-11.4	2.9	4.6	nt	nt

High-throughput results as filed in PubChem.
